Columns and labels:
[1] = target: T1, Cyclic nucleotide-gated channel alpha-1 (Bos taurus, UniProt Q00194); experiment: Apparent dissociation constant against Cyclic nucleotide gated channel alpha 1 at +40 mV
T1 sequence (Q00194 whole entry): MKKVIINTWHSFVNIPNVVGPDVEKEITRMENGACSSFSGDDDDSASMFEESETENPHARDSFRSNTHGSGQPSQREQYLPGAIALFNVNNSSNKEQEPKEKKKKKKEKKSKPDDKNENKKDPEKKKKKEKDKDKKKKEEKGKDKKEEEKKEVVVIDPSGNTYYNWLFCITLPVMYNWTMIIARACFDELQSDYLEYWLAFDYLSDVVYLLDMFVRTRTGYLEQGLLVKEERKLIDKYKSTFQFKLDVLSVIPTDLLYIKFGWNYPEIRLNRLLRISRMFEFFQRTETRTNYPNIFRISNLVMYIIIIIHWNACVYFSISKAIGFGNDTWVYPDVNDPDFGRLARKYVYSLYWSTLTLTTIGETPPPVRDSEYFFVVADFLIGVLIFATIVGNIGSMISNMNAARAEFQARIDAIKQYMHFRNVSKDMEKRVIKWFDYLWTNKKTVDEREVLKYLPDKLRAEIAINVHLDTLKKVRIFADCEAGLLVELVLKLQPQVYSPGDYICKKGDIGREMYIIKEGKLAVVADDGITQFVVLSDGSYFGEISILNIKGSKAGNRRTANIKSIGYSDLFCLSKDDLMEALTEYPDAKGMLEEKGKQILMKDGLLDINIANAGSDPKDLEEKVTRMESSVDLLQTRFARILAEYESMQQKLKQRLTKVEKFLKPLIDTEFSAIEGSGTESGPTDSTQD
Summary of the method: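 Bovine CNGA1 cRNA injected (5-25 ng) into Xenopus oocytes kept at 18 °C; inside-out excised patches recorded 1-6 days later at room temperature. Identical pipet/bath solution: 130 mM NaCl, 2 mM HEPES, 1 mM EGTA, 0.02 mM EDTA, pH 7.6. Blocker added to bath with saturating cGMP; steps -80 to +40 mV. End-of-pulse current corrected for ion accumulation/depletion. KD from I+D/I-D = KD/(KD+[D]).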

[2] = target: T1, Cyclic nucleotide-gated channel alpha-1; experiment: Apparent dissociation constant against Cyclic nucleotide gated channel alpha 1 at 0 mV
Summary of the method: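 CNGA1 (bovine) expressed in Xenopus oocytes from 5-25 ng cRNA; inside-out patches at room temperature in symmetrical 130 mM NaCl, 2 mM HEPES, 1 mM EGTA, 0.02 mM EDTA, pH 7.6, saturating cGMP with blocker in bath. Depolarizations -80 to +60 mV in 10 mV steps. Fraction of current remaining fitted with Woodhull equation, giving KD at 0 mV and zδ.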

SMILES	Kd [1] [µM]	Kd [2] [µM]
CCCCNc1ccc(C(=O)OCC[N+](C)(C)CCCNCCCN)cc1	3e-05	0.0069
CN(C)CCOC(=O)c1ccc(NCCCCN)cc1	210	970
CC(=O)NCCCCNc1ccc(C(=O)OCCN(C)C)cc1	2500	4000
CN(C)CCOC(=O)c1ccc(N)cc1	2300	10000

More lines, now with the values ahead:

Kd [1] [µM]	Kd [2] [µM]	SMILES
3.1	5.4	CCCCNc1ccc(C(=O)OCC[N+](C)(C)CCCC)cc1
0.074	1.4	CCCCNc1ccc(C(=O)OCC[N+](C)(C)CCCN)cc1
